Measurements collected from several papers.
Compare with care: the assays were run in different laboratories.
Target: Casein kinase II subunit alpha' (CSNK2A2, Homo sapiens, UniProt P19784)

For `N[C@@H]1CCN(c2nccc(-c3cnn4ncccc34)n2)C1`, the remaining binding was 100% (binding; 1 µM).
`O=C(NCCCN1CCOCC1)c1ccc(Nc2nccc(-c3cc4ccccc4s3)n2)cc1` gave a remaining binding of 19% (binding; competition with immobilised ligand; 1 µM).
`CN(C)c1ncc(F)c(-c2cnn3ncccc23)n1` gave a remaining binding of 100% (binding; 1 µM).
With `O=C(N1CCS(=O)(=O)CC1)N1C[C@H](c2ccc(OC(F)(F)F)cc2)C[C@H](c2nc(C3CC3)no2)C1` the remaining binding was 100% (cell-free assay; competition with immobilised ligand; 1 µM).
With `CN(CCCC(F)(F)F)c1nccc(-c2cnn3ncccc23)n1` the remaining binding was 92% (binding; 1 µM).
`C[C@H](c1ccc(F)cc1)N(Cc1cccc(C(=O)O)c1)C(=O)c1cnc2ccccc2c1` gave a remaining binding of 86% (cell-free assay; competition with immobilised ligand; 1 µM).
`c1cnn2ncc(-c3ccnc(N4CCC45COC5)n3)c2c1` has a remaining binding of 24% (binding; 1 µM).
For `CO[C@@H](C)c1c(Nc2ccc([C@@H](N(C)C(=O)C3CCS(=O)(=O)CC3)C(F)(F)F)cc2)cnc2cc(Cl)nn12`, the remaining binding was 100% (cell-free assay; competition with immobilised ligand; 1 µM).
`FC(F)(F)Oc1cccc(-c2cnc3ccc(-c4ccncc4)nn23)c1` gave a remaining binding of 23% (cell-free assay; competition with immobilised ligand; 5 µM).
`Cn1cc(Cl)c2c(Oc3c(F)cc(Nc4cc(Cl)nc(N)n4)cc3F)ccnc21` has a remaining binding of 89% (cell-free assay; competition with immobilised ligand; 0.1 µM).
`Cc1cnc(Nc2ccc(C(=O)N3CCC(N4CCCC4)CC3)cc2)nc1-c1cc2ccccc2s1` gave a remaining binding of 0% (binding; competition with immobilised ligand; 1 µM).
`C[C@@H]1CCN(c2nccc(-c3cnn4ncccc34)n2)C1` has a remaining binding of 60% (binding; 1 µM).
The remaining binding of `O=C(Nc1c[nH]nc1C(=O)NC1CCNCC1)c1cc(F)cc(F)c1` is reported as 100% (binding; competition with immobilised ligand; 1 µM).
The remaining binding of `COc1cc(-c2cn(C3CCc4ccccc4N(CC(F)(F)F)C3=O)nn2)ccc1-n1ccc(C)n1` (stereo not shown) is reported as 84% (cell-free assay; competition with immobilised ligand; 1 µM).
With `Cc1cnn2ncc(-c3ccnc(N(C)C)n3)c2c1` the remaining binding was 69% (binding; 1 µM).
`COc1ncc2cc3ccccc3nc2c1C#N` has a remaining binding of 97% (cell-free assay; competition with immobilised ligand; 5 µM).
For `CC(C)(O)c1cncc(-c2nc3ccc(F)cc3n2C2CC2)c1`, the remaining binding was 100% (cell-free assay; competition with immobilised ligand; 1 µM).
The remaining binding of `O=C(c1ccc(Nc2nccc(-c3cc4ccccc4s3)n2)cc1)N1CCC(N2CCCC2)CC1` is reported as 1.8% (binding; competition with immobilised ligand; 1 µM).
`COc1ccnn2ncc(-c3ccnc(N(C)C)n3)c12` gave a remaining binding of 61% (binding; 1 µM).
The remaining binding of `CNC(=O)[C@@H]1CC[C@@H](n2c(-c3ccc4cnccc4c3)nc3ccc(C(=O)NCc4cccc(C(N)=O)c4)cc32)C1` is reported as 100% (binding; competition with immobilised ligand; 1 µM).
`Cc1c(NC(=O)c2cc(C(N)=O)nc3cc(F)ccc23)c(C(F)(F)F)nn1Cc1ccc(C#N)cc1` has a remaining binding of 100% (cell-free assay; competition with immobilised ligand; 1 µM).
For `c1cncc(-c2cccc(Nc3nccc(NC4CCCCC4)n3)c2)c1`, the remaining binding was 65% (binding; competition with immobilised ligand; 10 µM).
